Holding throughout (assay type): functional, cell-based
The subject of test [1] is PLC-PRF-5. In words: Antiproliferative activity against human PLC/PRF/5 cells incubated for 72 hrs in presence of oridonin by CCK8 cells. The settings on record: PLC-PRF-5, 72 h.
In test [2] the test system is HepG2. Description: Antiproliferative activity against human HepG2 cells incubated for 72 hrs by CCK8 cells. The settings on record: HepG2, 72 h. A digest of the protocol: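 CCK-8 proliferation assay. 10,000 cells per well were preincubated 24 h at 37 °C with 5% CO2, then given compound dissolved in DMSO and incubated 72 h. CCK-8 was added for 4 h and absorbance read at 450 nm. IC50 was taken from dose-response curves as mean ± SEM of at least three independent experiments, with paclitaxel as positive control. HepG2 and L-O2 were grown in DMEM/10% FBS; A549 and RPMI-8226 in RPMI 1640/10% FBS.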

Test [3] relates to PLC-PRF-5. Description: Antiproliferative activity against human PLC/PRF/5 cells incubated for 72 hrs by CCK8 cells. The settings on record: PLC-PRF-5, 72 h.
Test [4] has as its system HepG2. Description: Antiproliferative activity against human HepG2 cells incubated for 72 hrs in presence of oridonin by CCK8 cells. The following applies: HepG2, 72 h.

On to `COc1ccc(/C=C/C(=O)O)cc1` [4-METHOXYCINNAMIC ACID], for which the IC50 was 6.55 µM in the test with PLC-PRF-5 [1], > 100 µM with HepG2 [2], > 100 µM with PLC-PRF-5 [3] and 8.56 µM in the test with HepG2 [4].

The values are drawn from ChEMBL document CHEMBL4364265, “Oridonin derivatives as potential anticancer drug candidates triggering apoptosis through mitochondrial pathway in the liver cancer cells” (Eur J Med Chem, 2019).
